# Measured values taken from PMC9482816 (Journal of medicinal chemistry, 2022).
# “Also recorded” adds a separate entry of the source.
# Legend:
# [1] = test system: H3K9me2 level in MDA-MB-231 cells; experiment: Western blot analysis for H3K9me2 in MDA-MB-231 cells; format: cell-based; details: 0.2, 1, or 5 μM for 24, 48, or 72 h
# [2] = test system: H3K9me2 level in K562 cells; experiment: Western blot analysis for H3K9me2 in K562 cells; format: cell-based; details: treated for 48 h
# G9a [3] = biological target: T1, G9a (Homo sapiens, UniProt Q96KQ7); experiment: Mass spectrometry based analysis of G9a-inhibitor adduct formation; format: binding; details: for covalent modification of G9a (MS-based analysis, in words): after 1 h of incubation
# T1 sequence (Q96KQ7 913-1193): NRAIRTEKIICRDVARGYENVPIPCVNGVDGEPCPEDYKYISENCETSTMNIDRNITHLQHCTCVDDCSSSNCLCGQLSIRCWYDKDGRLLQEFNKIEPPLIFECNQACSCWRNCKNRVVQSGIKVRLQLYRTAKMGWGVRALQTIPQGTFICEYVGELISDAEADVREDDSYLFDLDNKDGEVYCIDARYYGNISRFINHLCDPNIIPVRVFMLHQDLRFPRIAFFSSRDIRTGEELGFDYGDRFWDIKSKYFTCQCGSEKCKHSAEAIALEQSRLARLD
# Outline: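 Purified human G9a catalytic domain (residues 913–1193), 5 μM in 50 mM Tris-HCl pH 7.5, 150 mM NaCl, incubated 1 h at room temperature with 50 μM test compound or DMSO. Intact protein analysed by electrospray LC/TOF mass spectrometry. Protein–inhibitor adduct quantified from the mass shift over unmodified G9a (34 314 Da).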
# GLP [4] = biological target: T2, GLP (Homo sapiens, UniProt Q9H9B1); experiment: Isothermal titration calorimetry; format: binding; details: ITC
# T2 sequence (Q9H9B1 982-1266): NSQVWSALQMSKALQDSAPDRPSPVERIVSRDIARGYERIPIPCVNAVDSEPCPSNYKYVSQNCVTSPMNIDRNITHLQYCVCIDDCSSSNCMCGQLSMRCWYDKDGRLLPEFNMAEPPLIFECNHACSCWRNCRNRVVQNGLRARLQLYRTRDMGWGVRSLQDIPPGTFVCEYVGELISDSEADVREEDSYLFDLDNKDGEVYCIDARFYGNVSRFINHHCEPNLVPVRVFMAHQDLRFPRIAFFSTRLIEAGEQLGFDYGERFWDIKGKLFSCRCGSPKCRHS
# G9a [5] = biological target: T3, G9a (Homo sapiens, UniProt Q96KQ7); experiment: Radioactivity-based scintillation proximity biochemical assay, G9a; details: preincubation 5, 15, 45 min
# T3 sequence (Q96KQ7 1-1210): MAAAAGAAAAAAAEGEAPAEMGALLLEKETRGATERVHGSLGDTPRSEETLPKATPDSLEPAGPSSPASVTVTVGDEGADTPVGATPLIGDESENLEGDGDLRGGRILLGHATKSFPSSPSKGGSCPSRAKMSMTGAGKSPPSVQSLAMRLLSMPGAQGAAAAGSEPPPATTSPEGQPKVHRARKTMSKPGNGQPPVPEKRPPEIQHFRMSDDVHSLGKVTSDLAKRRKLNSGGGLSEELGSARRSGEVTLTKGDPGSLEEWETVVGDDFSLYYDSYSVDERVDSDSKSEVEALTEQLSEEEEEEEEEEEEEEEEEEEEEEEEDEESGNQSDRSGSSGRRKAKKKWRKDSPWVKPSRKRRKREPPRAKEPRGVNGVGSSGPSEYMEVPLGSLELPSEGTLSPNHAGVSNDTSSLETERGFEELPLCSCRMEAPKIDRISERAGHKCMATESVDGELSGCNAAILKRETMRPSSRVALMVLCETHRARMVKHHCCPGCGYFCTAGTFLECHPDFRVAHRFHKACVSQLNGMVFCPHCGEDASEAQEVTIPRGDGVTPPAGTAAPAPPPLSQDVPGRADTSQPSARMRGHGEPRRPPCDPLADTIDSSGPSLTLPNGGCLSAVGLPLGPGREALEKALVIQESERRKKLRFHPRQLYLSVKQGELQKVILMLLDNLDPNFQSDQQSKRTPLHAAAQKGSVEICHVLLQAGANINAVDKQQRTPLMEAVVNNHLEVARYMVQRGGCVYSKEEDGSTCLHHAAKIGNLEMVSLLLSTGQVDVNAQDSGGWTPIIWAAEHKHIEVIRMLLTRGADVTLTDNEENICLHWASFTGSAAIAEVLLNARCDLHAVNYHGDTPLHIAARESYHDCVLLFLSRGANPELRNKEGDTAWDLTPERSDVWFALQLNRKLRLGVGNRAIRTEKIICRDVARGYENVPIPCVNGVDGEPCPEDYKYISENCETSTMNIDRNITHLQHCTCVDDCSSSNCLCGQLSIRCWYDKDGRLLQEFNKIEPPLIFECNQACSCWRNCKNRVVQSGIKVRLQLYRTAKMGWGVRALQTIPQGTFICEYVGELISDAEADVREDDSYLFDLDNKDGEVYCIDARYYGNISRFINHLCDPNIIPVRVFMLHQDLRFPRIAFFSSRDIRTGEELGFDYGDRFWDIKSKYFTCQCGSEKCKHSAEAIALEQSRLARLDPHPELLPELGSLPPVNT
# Outline: (§1)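 Tritiated methyl transfer from SAM to H3 peptide, read by scintillation proximity. Enzymes are recombinant human catalytic domains: G9a (913–1193) and GLP (982–1266), each at 5 nM. Substrate is H3 peptide at 0.05 μM and SAM cofactor at 1 μM. Test compound is preincubated with enzyme for 5, 15 or 45 min. Run by a contract lab in four replicates.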
# GLP [6] = biological target: T4, GLP (Homo sapiens, UniProt Q9H9B1); experiment: Radioactivity-based scintillation proximity biochemical assay, GLP; details: preincubation 5, 15, 45 min
# T4 sequence (Q9H9B1 1-1298): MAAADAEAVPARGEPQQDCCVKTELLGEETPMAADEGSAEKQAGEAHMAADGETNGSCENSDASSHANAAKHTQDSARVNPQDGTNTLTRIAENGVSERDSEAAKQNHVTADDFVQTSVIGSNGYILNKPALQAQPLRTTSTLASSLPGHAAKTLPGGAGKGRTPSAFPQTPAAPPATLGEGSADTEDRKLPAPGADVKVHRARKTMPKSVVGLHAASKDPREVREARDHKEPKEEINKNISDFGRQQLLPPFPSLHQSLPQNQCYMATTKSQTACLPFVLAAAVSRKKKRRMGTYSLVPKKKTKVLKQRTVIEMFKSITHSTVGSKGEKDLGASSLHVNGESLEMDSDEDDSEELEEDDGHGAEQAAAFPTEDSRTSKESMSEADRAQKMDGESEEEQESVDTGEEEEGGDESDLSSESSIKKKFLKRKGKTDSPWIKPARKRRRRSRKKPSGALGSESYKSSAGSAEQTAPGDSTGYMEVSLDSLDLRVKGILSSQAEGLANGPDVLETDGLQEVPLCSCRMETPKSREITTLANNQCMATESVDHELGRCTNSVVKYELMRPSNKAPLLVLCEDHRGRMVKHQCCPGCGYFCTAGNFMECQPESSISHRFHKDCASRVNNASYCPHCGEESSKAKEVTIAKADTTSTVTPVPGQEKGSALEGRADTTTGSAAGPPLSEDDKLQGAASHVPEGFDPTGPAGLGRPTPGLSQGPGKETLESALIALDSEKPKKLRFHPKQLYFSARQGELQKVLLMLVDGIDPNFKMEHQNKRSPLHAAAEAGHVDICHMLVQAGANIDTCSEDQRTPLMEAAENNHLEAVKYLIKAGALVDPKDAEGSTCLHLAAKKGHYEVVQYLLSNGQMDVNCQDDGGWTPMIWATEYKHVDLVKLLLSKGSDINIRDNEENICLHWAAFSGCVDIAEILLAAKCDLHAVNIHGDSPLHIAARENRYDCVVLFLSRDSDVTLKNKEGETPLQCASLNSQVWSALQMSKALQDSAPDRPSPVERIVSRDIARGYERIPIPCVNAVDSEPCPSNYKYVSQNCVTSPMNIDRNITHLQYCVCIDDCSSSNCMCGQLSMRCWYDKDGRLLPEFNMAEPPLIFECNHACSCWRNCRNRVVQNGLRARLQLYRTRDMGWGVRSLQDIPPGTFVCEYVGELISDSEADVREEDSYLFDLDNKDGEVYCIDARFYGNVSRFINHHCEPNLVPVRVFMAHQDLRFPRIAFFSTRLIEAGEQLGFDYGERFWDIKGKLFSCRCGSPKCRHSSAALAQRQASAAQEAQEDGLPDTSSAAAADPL
# Outline: as §1
# [7] = test system: 21 other methyltransferases (PKMTs and PRMTs); experiment: Selectivity assays against other methyltransferases; format: biochemical; details: compound at 1 μM; any of the 21 enzymes
# Outline: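 Radioactivity-based scintillation proximity format that follows transfer of the 3H-labelled methyl group from SAM to substrate. Test compound at 1 μM, run in duplicate against each methyltransferase. Inhibition expressed as percentage of control enzyme activity.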
# MDA-MB-231 cells = experiment: Cytotoxicity assay; format: cell-based; details: 3 days, CCK-8 (Figure S2)
# Outline: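 MDA-MB-231 cells are seeded at 1 × 10^4 cells per well and exposed to test compound at various concentrations for 3 days. Viability is read with CCK-8 following the kit protocol. Values are plotted from triplicate experiments.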
fold improved binding affinity to GLP compared to UNC0642 (GLP [4]) [fold],SMILES,reduction of H3K9me2 level in MDA-MB-231 cells [1],reduction of H3K9me2 level in K562 cells [2],"covalent modification of G9a (MS-based analysis, in words) (G9a [3])","rate of G9a adduct formation compared to GLP adduct (G9a [3]; mass spectrometry, 0-120 min, 5 μM G9a or GLP, 50 μM compound)",inhibition of G9a compared to GLP (G9a [5]),inhibitory activity against G9a with preincubation time (G9a [5]),inhibitory activity against GLP with preincubation time (GLP [6]),inhibition effect against 21 PKMTs and PRMTs [7] [%],inhibition of cell growth in MDA-MB-231 cells (MDA-MB-231 cells)
–,"C=CC(=O)Nc1nc(NC2CCN(C(C)C)CC2)c2cc(OC)c(OCCCN3CCCC3)cc2n1 [Compound 1, N-(4-((1-Isopropylpiperidin-4-yl)amino)-6-methoxy-7-(3-(pyrrolidin-1-yl)propoxy)-quinazolin-2-yl)acrylamide]",slightly lower potency than UNC0642 and compound 9,reduced the H3K9me2 level in K562 cells,–,–,–,–,–,–,–
–,"C=CC(=O)N(C)c1nc(NC2CCN(C(C)C)CC2)c2cc(OC)c(OCCCN3CCCC3)cc2n1 [Compound 6, N-(4-((1-Isopropylpiperidin-4-yl)amino)-6-methoxy-7-(3-(pyrrolidin-1-yl)propoxy)-quinazolin-2-yl)-N-methylacrylamide]",–,–,completely lost its ability to covalently modify G9a,–,–,–,–,–,–
1.3,"C=CC(=O)Nc1cc(NC2CCN(C(C)C)CC2)c2cc(OC)c(OCCCN3CCCC3)cc2n1 [Compound 8, N-(4-((1-Isopropylpiperidin-4-yl)amino)-6-methoxy-7-(3-(pyrrolidin-1-yl)propoxy)quinolin-2-yl)acrylamide]",effectively reduced the H3K9me2 mark in a concentration- and time-dependent manner; also recorded: improved potency compared to UNC0642 and compound 9,reduced the H3K9me2 level in K562 cells; also recorded: much better potency compared to compound 1 and slightly better potency compared to UNC0642,–,faster than that of the GLP–compound 8 adduct,more effectively inhibited G9a than GLP at all three time points,improved inhibitory activity against G9a and GLP with increased preincubation time,improved inhibitory activity against G9a and GLP with increased preincubation time,≤ 50,more effective than compound 1 and UNC0642 in suppressing the growth of MDA-MB-231 cells
–,"CCC(=O)Nc1cc(NC2CCN(C(C)C)CC2)c2cc(OC)c(OCCCN3CCCC3)cc2n1 [Compound 9, N-(4-((1-Isopropylpiperidin-4-yl)amino)-6-methoxy-7-(3-(pyrrolidin-1-yl)propoxy)quinolin-2-yl)propionamide]",displayed some cellular potency as a reversible inhibitor but was not as potent as compound 8,–,did not covalently modify G9a,–,–,–,–,–,–
